The nature of data set [1]: Clearance in Wistar rat at 0.3 to 0.5 mg/kg, iv administered as bolus dose by LC-MS/MS analysis. Format: ADME, organism-based. To be noted: in vivo.
The test system of another data set is SU-DHL-8. The data set is described as follows: Antiproliferative activity against human SUDHL8 cells assessed as reduction in cell viability measured after 4 days by celltiter-glo luminescent assay. Format: functional, cell-based. To be noted: SU-DHL-8, 96 h.
A short description of data set [2]: Oral bioavailability in Beagle dog at 0.6 to 1 mg/kg by LC-MS/MS analysis. The class given is ADME, organism-based, Canis lupus familiaris. To be noted: in vivo.
The nature of data set [3]: Apparent half life in Beagle dog at 0.3 to 0.5 mg/kg, iv administered as bolus dose by LC-MS/MS analysis. To be noted: in vivo, read-out: t1/2(app) (converted). The class given is ADME, organism-based, Canis lupus familiaris.
The target in data set [4] is DNA-dependent protein kinase catalytic subunit (Homo sapiens, UniProt P78527). Put plainly: Inhibition of DNA-PK (unknown origin).
Sequence of DNA-dependent protein kinase catalytic subunit (P78527 whole entry, the tested form may be a part): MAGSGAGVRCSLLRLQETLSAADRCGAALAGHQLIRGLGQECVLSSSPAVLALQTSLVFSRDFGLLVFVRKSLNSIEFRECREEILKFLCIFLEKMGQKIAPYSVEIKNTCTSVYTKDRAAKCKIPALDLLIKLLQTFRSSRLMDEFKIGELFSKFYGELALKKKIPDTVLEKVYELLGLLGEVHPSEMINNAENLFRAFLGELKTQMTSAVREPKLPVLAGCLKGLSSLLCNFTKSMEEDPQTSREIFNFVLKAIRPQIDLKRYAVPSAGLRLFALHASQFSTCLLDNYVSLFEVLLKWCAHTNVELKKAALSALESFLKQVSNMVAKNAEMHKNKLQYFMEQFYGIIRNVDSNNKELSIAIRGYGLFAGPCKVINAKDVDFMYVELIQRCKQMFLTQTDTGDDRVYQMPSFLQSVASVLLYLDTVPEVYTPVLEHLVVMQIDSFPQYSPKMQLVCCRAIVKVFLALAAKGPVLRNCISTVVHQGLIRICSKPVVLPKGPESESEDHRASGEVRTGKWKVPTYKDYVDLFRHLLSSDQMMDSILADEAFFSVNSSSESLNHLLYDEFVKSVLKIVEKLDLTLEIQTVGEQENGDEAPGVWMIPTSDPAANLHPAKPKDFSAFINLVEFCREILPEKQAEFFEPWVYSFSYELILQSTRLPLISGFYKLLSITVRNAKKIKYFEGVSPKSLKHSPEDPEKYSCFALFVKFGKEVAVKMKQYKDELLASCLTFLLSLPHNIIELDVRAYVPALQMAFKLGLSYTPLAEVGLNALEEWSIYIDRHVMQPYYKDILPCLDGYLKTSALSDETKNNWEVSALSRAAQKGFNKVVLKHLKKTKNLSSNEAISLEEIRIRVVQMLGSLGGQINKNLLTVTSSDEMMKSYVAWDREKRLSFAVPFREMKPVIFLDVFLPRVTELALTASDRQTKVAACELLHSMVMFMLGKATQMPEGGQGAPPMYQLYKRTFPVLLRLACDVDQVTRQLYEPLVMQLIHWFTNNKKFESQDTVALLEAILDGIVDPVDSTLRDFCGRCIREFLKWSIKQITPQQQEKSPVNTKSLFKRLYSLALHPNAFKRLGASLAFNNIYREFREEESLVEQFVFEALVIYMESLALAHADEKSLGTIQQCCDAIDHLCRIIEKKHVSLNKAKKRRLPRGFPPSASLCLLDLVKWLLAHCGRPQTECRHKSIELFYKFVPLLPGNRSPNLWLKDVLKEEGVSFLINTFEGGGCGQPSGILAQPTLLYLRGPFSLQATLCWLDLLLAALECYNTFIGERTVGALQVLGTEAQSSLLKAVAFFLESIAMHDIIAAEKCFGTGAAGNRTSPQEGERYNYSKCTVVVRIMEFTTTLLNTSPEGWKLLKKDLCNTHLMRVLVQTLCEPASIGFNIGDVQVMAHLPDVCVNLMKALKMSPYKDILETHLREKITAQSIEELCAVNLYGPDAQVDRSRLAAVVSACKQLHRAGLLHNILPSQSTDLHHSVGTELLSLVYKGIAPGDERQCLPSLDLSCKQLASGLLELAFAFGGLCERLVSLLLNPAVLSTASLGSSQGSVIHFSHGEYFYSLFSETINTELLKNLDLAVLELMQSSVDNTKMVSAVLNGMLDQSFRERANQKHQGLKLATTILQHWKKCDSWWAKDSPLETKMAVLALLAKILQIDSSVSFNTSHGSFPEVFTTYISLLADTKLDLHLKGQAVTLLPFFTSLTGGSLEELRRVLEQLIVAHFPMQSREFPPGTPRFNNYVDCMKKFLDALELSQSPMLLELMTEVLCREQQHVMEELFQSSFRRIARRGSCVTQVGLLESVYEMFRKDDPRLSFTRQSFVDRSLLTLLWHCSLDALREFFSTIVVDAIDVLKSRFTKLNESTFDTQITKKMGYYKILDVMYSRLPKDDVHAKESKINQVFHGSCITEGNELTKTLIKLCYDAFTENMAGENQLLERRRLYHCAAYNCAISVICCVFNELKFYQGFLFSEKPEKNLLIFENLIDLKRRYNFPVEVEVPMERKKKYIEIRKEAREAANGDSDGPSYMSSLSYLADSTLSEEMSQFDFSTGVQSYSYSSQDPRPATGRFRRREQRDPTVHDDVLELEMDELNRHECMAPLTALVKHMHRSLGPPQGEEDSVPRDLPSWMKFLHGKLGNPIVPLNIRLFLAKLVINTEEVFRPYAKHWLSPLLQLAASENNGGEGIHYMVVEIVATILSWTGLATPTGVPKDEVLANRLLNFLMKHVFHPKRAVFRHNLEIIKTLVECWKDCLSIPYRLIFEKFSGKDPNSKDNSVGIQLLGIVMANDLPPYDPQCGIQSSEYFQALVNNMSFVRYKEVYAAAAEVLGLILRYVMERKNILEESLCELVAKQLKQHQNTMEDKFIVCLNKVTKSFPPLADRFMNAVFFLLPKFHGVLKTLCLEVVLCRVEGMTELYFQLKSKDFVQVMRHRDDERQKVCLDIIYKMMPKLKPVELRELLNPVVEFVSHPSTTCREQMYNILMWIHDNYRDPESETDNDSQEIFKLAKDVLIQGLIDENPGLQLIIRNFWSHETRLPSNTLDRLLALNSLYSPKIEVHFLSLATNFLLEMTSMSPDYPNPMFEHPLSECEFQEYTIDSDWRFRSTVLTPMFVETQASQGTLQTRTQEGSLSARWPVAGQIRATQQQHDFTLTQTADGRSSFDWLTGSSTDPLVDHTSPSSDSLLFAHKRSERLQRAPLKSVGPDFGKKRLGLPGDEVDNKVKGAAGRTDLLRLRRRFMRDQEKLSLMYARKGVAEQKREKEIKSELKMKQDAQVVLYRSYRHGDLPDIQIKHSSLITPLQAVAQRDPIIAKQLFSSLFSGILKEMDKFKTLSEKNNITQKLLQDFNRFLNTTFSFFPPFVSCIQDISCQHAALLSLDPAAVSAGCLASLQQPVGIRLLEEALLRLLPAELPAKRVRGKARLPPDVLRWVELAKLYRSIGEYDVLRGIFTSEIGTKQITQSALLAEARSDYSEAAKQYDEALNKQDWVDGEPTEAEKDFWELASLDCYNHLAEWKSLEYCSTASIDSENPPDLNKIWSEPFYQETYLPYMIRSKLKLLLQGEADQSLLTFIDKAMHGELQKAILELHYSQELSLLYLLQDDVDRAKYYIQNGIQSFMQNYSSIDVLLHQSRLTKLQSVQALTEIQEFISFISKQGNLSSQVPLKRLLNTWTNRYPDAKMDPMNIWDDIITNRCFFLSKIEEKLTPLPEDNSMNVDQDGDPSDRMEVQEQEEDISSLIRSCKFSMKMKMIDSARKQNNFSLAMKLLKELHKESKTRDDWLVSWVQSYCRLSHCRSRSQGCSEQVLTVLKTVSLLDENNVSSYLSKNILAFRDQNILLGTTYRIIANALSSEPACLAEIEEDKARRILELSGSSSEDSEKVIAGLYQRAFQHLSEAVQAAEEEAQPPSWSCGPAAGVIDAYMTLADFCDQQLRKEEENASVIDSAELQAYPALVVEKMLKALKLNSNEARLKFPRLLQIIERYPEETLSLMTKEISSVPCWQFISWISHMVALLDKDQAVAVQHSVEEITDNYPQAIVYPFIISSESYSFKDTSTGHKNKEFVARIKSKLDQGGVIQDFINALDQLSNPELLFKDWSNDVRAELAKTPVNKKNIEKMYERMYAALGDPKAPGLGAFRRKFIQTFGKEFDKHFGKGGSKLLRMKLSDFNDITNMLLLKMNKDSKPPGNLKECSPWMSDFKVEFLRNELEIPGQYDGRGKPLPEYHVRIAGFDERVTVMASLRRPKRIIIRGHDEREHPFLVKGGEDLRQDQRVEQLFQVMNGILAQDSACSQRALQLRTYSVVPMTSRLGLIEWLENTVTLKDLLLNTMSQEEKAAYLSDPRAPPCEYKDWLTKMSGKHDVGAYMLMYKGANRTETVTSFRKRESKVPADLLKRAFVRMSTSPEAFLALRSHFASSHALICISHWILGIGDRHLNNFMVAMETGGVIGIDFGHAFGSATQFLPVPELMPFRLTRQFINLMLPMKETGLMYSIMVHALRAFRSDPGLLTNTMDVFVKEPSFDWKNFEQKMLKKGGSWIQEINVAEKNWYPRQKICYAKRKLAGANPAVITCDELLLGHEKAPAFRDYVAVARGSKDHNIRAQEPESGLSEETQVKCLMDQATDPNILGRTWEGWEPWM
The target in data set [5] is Serine/threonine-protein kinase mTOR (Homo sapiens, UniProt P42345). Put plainly: Binding affinity to wild-type human partial length mTOR (L1382 to W2549 residues) expressed in mammalian expression system by Kinomescan method.
Data set [6] can be described thus: Apparent half life in Wistar rat at 0.3 to 0.5 mg/kg, iv administered as bolus dose by LC-MS/MS analysis. Format: ADME, organism-based. To be noted: in vivo, read-out: t1/2(app) (converted).
Data set [7] is described as follows: Maximum oral bioavailability in dog liver microsomes based well stirred liver model at 1 uM measured after 2 to 60 mins in presence of NADP by LC-MS/MS analysis. Format: ADME, Canis lupus familiaris, Microsome. To be noted: read-out: Fmax. Background: Microsomes from liver hold many membrane-bound enzymes, among them those of drug oxidation.
Data set [8] has as its target Serine/threonine-protein kinase ATR (Homo sapiens, UniProt Q13535). The data set is described as follows: In vivo inhibition of ATR in human SUDHL8 cells harboring ATM K1964E mutant xenografted CB-17 mouse assessed as reduction in ATR phosphorylation at 50 mg/kg, po bid dosed every 3 days followed by 4 days interval. The class given is functional, organism-based. Background: A xenograft is tissue or cells of one species grown in another, often human tumour cells in immunodeficient mice.

The nature of data set [9]: Apparent half life in NMRI mouse at 0.3 to 0.5 mg/kg, iv administered as bolus dose by LC-MS/MS analysis. The class given is ADME, organism-based. To be noted: in vivo.
Data set [10] in a line: Clearance in Beagle dog at 0.3 to 0.5 mg/kg, iv administered as bolus dose by LC-MS/MS analysis. The class given is ADME, organism-based, Canis lupus familiaris. To be noted: in vivo.
The test system of a further data set is SUM149PT. The data set is described as follows: Antitumor activity against human SUM149 cells xenografted in nude mouse assessed as tumor growth at 20 mg/kg, po bid dosed every 3 days followed by 4 days interval in presence of olaparib relative to control. The class given is functional. The method in brief: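 SUM149 human TNBC xenograft in nude mice, n = 10/group. Oral 20 mg/kg b.i.d., 3 days on/4 days off, combined with olaparib 50 mg/kg q.d. i.p. T/C ratio versus vehicle and the monotherapies; body weight loss was monitored.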

The nature of data set [11]: Clearance in Han-Wistar rat hepatocytes at 1 uM measured after 2 to 90 mins by LC-MS/MS analysis. The class given is ADME, cell-based, Hepatocyte.
Data set [12] in a line: Volume of distribution at steady state in Wistar rat at 0.3 to 0.5 mg/kg, iv administered as bolus dose by LC-MS/MS analysis. The class given is ADME, organism-based. To be noted: in vivo, read-out: Vdss.
A short description of data set [13]: Toxicity in NOD/SCID mouse xenografted with human CR5038 cells assessed as body weight loss at 20 mg/kg, po qd dosed every 2 days followed by 5 days interval measured on day 11 to 14 and 28 to 31 in presence of carboplatin relative to control. The class given is organism-based. To be noted: in vivo.
Data set [14] is described as follows: Clearance in human hepatocytes at 1 uM measured after 2 to 90 mins by LC-MS/MS analysis. Format: ADME, cell-based, Hepatocyte.
Data set [15] in a line: Toxicity in NOD/SCID mouse xenografted with human CR5038 cells assessed as body weight loss at 20 mg/kg, po qd dosed every 2 days followed by 5 days for 2 weeks and subsequent dosing at 10 mg/kg interval measured on day 11 to 14 and 28 to 31 in presence of carboplatin relative to control. The class given is organism-based. To be noted: in vivo.
Data set [16] in a line: Clearance in NMRI mouse at 0.3 to 0.5 mg/kg, iv administered as bolus dose by LC-MS/MS analysis. Format: ADME, organism-based. To be noted: in vivo.
Data set [17] has as its target Serine/threonine-protein kinase RIO2 (Homo sapiens, UniProt Q9BVS4). The data set is described as follows: Binding affinity to wild-type human partial length RIOK2 (M1 to D313 residues) expressed in mammalian expression system by Kinomescan method.

This note sets out measurements from ChEMBL document CHEMBL4610117 (J Med Chem, 2020).

Calls of active or inactive are those of the source. The rule behind the calls is not given here. A value given as a limit tells only on which side of the number the result lay.

Sequence of Serine/threonine-protein kinase RIO2 (Q9BVS4 whole entry, the tested form may be a part): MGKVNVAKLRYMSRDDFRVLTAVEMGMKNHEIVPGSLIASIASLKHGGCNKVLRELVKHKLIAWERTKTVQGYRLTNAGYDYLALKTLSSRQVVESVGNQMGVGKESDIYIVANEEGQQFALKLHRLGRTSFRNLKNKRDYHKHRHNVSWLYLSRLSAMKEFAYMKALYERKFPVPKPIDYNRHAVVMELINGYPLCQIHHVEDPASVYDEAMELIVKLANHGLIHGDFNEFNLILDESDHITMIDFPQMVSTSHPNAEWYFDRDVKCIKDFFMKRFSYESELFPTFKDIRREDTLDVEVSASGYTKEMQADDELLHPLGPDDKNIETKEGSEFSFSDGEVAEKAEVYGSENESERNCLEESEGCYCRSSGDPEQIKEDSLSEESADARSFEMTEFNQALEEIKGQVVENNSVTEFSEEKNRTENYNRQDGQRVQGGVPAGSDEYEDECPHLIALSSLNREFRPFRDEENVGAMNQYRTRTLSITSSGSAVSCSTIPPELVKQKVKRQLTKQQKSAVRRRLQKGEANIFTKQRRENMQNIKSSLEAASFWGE

A word on the clearance: it is the rate of elimination divided by the concentration. A word on the IC50: it is the midpoint of a concentration-inhibition curve. By bioavailability is commonly meant dose-corrected exposure relative to a reference, in per cent. Usually Kd stands for the equilibrium constant for the complex coming apart. For `C[C@@H]1COCCN1c1cc(-c2ccnn2C)c2ccnc(-c3ccn[nH]3)c2n1` [ELIMUSERTIB], the results for the clearance in [1] and in data set [10] were 20 mL/min/kg and 13.2 mL/min/kg, respectively. Besides, the IC50 stood at 9 nM with SU-DHL-8 and 332 nM in data set [4]. In [2], this molecule registered a bioavailability of 51%. For the same molecule, the half-life in data set [3] is 1 h; in data set [6], 1.3 h. Also, the Kd in [5] is 24 nM; in data set [17], 660 nM. In addition, the Fh at 1 µM in [7] turned out to be 54%. The inhibition result in data set [8] is “Active”. The “t1/2(app)” value in data set [9] was 0.17 h. The T/C in the data set with SUM149PT is reported as -0.06. Besides, the figures for the CLH in [11] and in [14] were 12.3 mL/min/kg and 6.83 mL/min/kg, respectively. For the same molecule, the Vd in [12] stood at 1.7 L/kg. The Activity in data set [13] was 11 to 15%; in [15] it was under 10%. This molecule also had a CL in data set [16] of 58.3 mL/min/kg.
